Assay results reported in ChEMBL document CHEMBL5149991 (J Med Chem, 2021).

How the values were obtained:
[1] = molecular target: T1, Histamine H2 receptor (Homo sapiens, UniProt P25021); test: Displacement of [3H]UR-DE257 from human histamine H2 receptor stably expressed in baculovirus infected Sf9 cell membrane co-expressing RG-Salpha S incubated for 60 mins by scintillation counting analysis; type: cell membranes
[2] = molecular target: T2, Histamine H3 receptor (Homo sapiens, UniProt Q9Y5N1); test: Displacement of [3H]UR-PI294 from human histamine H3 receptor stably expressed in baculovirus infected Sf9 cell membrane co-expressing G-alphai2 and G-beta1gamma2 incubated for 60 mins by scintillation counting analysis; type: cell membranes
T2 sequence (Q9Y5N1 whole entry): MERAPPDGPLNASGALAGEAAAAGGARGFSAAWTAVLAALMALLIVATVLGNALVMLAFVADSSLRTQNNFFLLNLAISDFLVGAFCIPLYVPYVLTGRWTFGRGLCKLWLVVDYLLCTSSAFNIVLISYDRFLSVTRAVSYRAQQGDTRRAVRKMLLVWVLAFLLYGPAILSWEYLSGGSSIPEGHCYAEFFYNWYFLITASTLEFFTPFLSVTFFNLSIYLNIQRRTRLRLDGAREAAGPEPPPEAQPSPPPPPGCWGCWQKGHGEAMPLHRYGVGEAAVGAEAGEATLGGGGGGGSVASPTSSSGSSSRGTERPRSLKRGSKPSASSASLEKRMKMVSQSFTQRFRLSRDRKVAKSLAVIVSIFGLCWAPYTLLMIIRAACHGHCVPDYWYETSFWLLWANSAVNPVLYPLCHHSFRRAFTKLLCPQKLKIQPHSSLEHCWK
Method in brief: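 hH3R + Gαi2 + Gβ1γ2 expressed in Sf9 membranes. […] Mean ± SEM from N independent experiments in triplicate.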

[3] = molecular target: Histamine H1 receptor (Homo sapiens, UniProt P35367)
Sequence of Histamine H1 receptor (P35367 whole entry): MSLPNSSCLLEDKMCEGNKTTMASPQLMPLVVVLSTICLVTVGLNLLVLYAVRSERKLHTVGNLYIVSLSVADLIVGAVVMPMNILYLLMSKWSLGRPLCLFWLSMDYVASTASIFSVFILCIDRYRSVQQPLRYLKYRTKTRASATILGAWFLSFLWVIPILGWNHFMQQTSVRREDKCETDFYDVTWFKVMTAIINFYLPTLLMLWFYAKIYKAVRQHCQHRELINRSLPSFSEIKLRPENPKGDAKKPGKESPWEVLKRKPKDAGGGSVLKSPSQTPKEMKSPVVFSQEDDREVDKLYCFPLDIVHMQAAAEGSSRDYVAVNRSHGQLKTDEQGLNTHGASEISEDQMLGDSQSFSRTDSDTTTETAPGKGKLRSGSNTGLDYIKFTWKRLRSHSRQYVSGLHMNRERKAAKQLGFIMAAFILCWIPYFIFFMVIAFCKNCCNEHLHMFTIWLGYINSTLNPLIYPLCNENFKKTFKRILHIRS

[4] = molecular target: Histamine H4 receptor (Homo sapiens, UniProt Q9H3N8)
Sequence of Histamine H4 receptor (Q9H3N8 whole entry): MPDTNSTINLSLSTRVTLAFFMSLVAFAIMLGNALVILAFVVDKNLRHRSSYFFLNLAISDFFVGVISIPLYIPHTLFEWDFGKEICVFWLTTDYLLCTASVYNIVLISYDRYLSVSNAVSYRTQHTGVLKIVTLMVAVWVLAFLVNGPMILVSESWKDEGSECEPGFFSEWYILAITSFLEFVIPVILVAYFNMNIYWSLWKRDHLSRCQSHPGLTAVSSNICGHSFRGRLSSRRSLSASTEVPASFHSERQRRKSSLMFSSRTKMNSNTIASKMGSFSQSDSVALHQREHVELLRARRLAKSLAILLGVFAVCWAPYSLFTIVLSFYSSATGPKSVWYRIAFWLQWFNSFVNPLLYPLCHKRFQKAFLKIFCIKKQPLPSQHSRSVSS

[5] = Chemical stability in pH 7.4 buffer measured at 0 to 2 weeks by HPLC analysis; type: physicochemical; conditions: time 0-2 weeks
[6] = molecular target: T3, D(2) dopamine receptor (Homo sapiens, UniProt P14416); test: Displacement of [3H]N-methylspiperone from human D2 long receptor stably expressed in HEK293T cells co-expressing luciferase and CEK incubated for 140 mins by radioligand competition binding based assay; type: cell-based
T3 sequence (P14416 whole entry): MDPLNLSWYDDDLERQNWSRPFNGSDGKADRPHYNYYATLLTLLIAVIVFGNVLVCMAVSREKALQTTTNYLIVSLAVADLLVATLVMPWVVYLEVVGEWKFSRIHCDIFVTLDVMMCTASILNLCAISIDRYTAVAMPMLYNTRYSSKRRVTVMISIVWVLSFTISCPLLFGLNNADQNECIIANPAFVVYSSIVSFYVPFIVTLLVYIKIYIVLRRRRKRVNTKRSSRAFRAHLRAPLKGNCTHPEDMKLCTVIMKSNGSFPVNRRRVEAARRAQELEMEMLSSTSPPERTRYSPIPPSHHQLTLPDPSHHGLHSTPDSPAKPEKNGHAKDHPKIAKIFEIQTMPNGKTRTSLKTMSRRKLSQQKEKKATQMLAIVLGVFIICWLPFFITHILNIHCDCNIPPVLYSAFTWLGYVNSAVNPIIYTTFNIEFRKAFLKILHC

[7] = molecular target: T4, D(3) dopamine receptor (Homo sapiens, UniProt P35462); test: Displacement of [3H]N-methylspiperone from human D3 receptor stably expressed in HEK293T cells co-expressing luciferase and CEK incubated for 140 mins by radioligand competition binding based assay; type: cell-based
T4 sequence (P35462 whole entry): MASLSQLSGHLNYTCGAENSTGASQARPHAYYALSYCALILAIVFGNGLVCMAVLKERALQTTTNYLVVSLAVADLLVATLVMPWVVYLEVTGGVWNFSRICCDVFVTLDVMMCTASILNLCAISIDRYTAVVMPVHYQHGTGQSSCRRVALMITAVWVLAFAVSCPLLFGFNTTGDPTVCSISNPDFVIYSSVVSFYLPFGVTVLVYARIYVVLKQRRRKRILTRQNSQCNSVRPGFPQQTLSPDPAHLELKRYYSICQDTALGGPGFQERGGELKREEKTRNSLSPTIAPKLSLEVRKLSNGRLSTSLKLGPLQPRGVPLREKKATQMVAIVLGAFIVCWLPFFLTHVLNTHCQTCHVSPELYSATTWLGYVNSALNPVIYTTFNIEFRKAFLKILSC

[8] = molecular target: T4, D(3) dopamine receptor; test: Agonist activity at human D3 receptor stably expressed in HEK293T cells co-expressing ElucN-betaarr2 hD3R-ElucC by beta-arrestin2 recruitment assay; type: functional, cell-based
[9] = molecular target: T2, Histamine H3 receptor
[10] = molecular target: T1, Histamine H2 receptor; test: Agonist activity at human histamine H2 receptor stably expressed in HEK293T cells co-expressing ARRB2 incubated for 60 mins by beta-arrestin2 recruitment assay; type: functional, cell-based
[11] = molecular target: T3, D(2) dopamine receptor; type: functional, cell-based, HEK293T
[12] = molecular target: T1, Histamine H2 receptor; test: Agonist activity at human histamine H2 receptor stably expressed in HEK293T cells co-expressing NlucN-mGs/hH2R-NlucC assessed as induction of mini-Gs protein recruitment using furimazine as substrate measured for 45 mins by luminescence assay

T1 sequence (P25021 whole entry): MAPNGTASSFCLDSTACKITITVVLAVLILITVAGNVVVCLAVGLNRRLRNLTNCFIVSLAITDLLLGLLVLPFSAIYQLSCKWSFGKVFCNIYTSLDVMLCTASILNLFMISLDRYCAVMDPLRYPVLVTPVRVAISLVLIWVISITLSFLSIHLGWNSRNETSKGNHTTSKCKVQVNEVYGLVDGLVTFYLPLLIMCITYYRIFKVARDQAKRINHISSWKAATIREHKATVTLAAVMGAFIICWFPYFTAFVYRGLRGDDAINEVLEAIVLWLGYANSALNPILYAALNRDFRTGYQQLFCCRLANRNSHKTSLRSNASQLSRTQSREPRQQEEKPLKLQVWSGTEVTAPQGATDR

Structure (SMILES) | Ki [1] [nM] | Ki [2] [µM] | Kd [3] [nM] | Ki [3] [µM] | Kd [4] [nM] | Ki [4] [µM] | Stability [5] | Ki [6] [nM] | Ki [7] [nM] | EC50 [8] [nM] | Kd [9] [nM] | Ki [9] [µM] | EC50 [10] [nM] | EC50 [11] [µM] | EC50 [12] [nM]
Cc1nc(N)sc1-c1cccc(N/C(N)=N/C(=O)NCCCCCCNC(=O)/N=C(\N)Nc2cccc(-c3sc(N)nc3C)c2)c1 | 380 | 0.708 | 4.5 | 1.45 | 16 | 2.34 |  |  |  |  |  |  |  |  | 
CCCCCNC(=O)/N=C(/N)NCCCc1nnc(C)s1.O=C(O)C(F)(F)F | 2190 | > 10 | 4.5 | > 10 | 16 | > 10 | Stable |  |  |  |  |  |  |  | 
Cc1nc(N)sc1-c1cccc(N/C(N)=N/C(=O)NCC(C)CCCc2ccccc2)c1 (configuration not stated) | 234 | 10.7 | 4.5 | 13.2 | 16 | 7.08 |  |  |  |  |  |  |  |  | 
N/C(=N\C(=O)NCCCCCCCCNC(=O)/N=C(\N)NCCCc1nnc(N)s1)NCCCc1nnc(N)s1 | 4.79 | 6.92 | 4.5 | 1.82 | 16 | 8.91 |  |  |  |  |  |  |  |  | 
CC(CCCc1ccccc1)CNC(=O)/N=C(\N)NCCCc1nnc(N)s1 (configuration not stated) |  | 3.98 | 4.5 | 5.13 | 16 | 4.9 |  | 447 | 324 | 468 |  |  |  |  | 
Cc1ccc(CC(C)CNC(=O)/N=C(\N)Nc2ccc(-c3sc(N)nc3C)cc2)cc1 (configuration not stated) | 331 | 8.32 | 4.5 | 1.82 | 16 | 6.31 |  |  |  |  | 3 | 8.32 |  |  | 
CCCCCNC(=O)/N=C(\N)Nc1ccc(-c2sc(N)nc2C)cc1.O=C(O)C(F)(F)F.O=C(O)C(F)(F)F | 457 | 11.5 | 4.5 | 3.72 | 16 | 7.76 | Stable |  |  |  | 3 | 11.5 |  |  | 
Cc1nc(N)sc1-c1ccc(N/C(N)=N/C(=O)NC2CCCCC2)cc1 | 550 | 12.3 | 4.5 | 5.5 | 16 | 6.92 |  |  |  |  | 3 | 12.3 |  |  | 
Cc1ccc(CC(C)CNC(=O)/N=C(\N)NCCCc2nnc(N)o2)cc1 (configuration not stated) | 676 | 9.12 | 4.5 | 2.69 | 16 | > 10 |  |  |  |  |  |  |  |  | 
CCCCCCNC(=O)/N=C(\N)NCCCc1nnc(N)o1.O=C(O)C(F)(F)F.O=C(O)C(F)(F)F | 389 | > 10 | 4.5 | 8.91 | 16 | > 10 | Stable |  |  |  |  |  |  |  | 
Cc1ccc(CC(C)CNC(=O)/N=C(\N)NCCCc2cnc(N)s2)cc1 (configuration not stated) | 64.6 | 4.79 | 4.5 | 2.51 | 16 | 4.47 |  | 490 | 229 | 1050 |  |  | 234 | 4.47 | 77.6
NCCCCCCCCNC(=O)/N=C(\N)NCCCc1nnc(N)s1 | 33.1 | > 10 | 4.5 | 0.525 | 16 | > 10 |  |  |  |  |  |  |  |  | 
N/C(=N\C(=O)NCc1ccccc1)NCCCc1cnc(N)s1 | 26.9 | > 10 | 4.5 | 5.62 | 16 | > 10 |  | 4570 | 74.1 | 67.6 |  |  | 49 | 3.39 | 4.9
CC(CCCc1ccccc1)CNC(=O)/N=C(\N)NCC1CCc2nc(N)sc2C1 (configuration not stated) | 110 | 1.74 | 4.5 | 3.89 | 16 | 4.07 |  |  |  |  | 3 | 1.74 |  |  | 
Cc1nnc(CCCN/C(N)=N/C(=O)NCC(C)C2CCCCC2)s1 (configuration not stated) | 1050 |  | 4.5 | 7.08 | 16 | > 10 |  |  |  |  | 3 | 11.5 |  |  | 
Cc1nc(N)sc1-c1ccc(N/C(N)=N/C(=O)NCCCCCCNC(=O)/N=C(\N)Nc2ccc(-c3sc(N)nc3C)cc2)cc1 | 347 | 1.95 | 4.5 | 2.14 | 16 | 2.14 |  |  |  |  |  |  |  |  | 
